{"source": "paper PMC11964602", "about": "(Bioactive Materials, 2025)", "key": {"[1]": {"molecular_target": "SARS-CoV-2 main protease (M^pro) (SARS-CoV-2 (Wuhan-Hu-1 isolate)) (UniProt P0DTD1)"}, "[2]": {"test_system": "CPB, porcine carboxypeptidase", "conditions": "cited from earlier work"}, "HUVECs [3]": {"test_system": "HUVECs", "assay": "Tube formation assay with H2O2-generated ROS", "format": "cell-based, human", "conditions": "25 μg/mL, 24 h", "summary_of_the_method": "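Confluent HUVECs were harvested and seeded at 1 × 10^4 cells per chamber on basement membrane matrix (Geltrex)-coated chamber slides. ROS groups received H2O2 (200 μM solution). Parent and metabolite peptides were each at 25 μg/mL in medium. After 24 h incubation, tubular networks were imaged by bright-field microscopy and tube parameters quantified by image analysis.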"}, "HUVECs [4]": {"test_system": "HUVECs", "assay": "Wound healing assay", "format": "cell-based, human", "conditions": "25 μg/mL, 8 h, vs control", "summary_of_the_method": "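A confluent HUVEC monolayer was scratched with a sterile 200 μL pipette tip and debris washed off with PBS. Medium containing peptide at 25 μg/mL was added, and cells migrated 8 h at 37 °C. Bright-field images were taken at 0 and 8 h and wound areas measured by image analysis. Percent closure was computed from initial area minus 8-h area. Three experiments were run, each in triplicate wells.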"}, "NIH/3T3": {"test_system": "NIH/3T3", "assay": "Cytotoxicity assay", "format": "cell-based, mouse", "conditions": "NIH/3T3; 6.25–50 μg/mL; 24 h", "summary_of_the_method": "(§1)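 Cells seeded at 10,000 per well and grown 24 h. They were then given medium containing 6.25–50 μg/mL peptide, with medium alone as control, for 24 h at 37 °C, 5% CO2. CCK-8 reagent was added and incubated 1 h at 37 °C, and absorbance read at 450 nm. Cytotoxicity was calculated from the OD values.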"}, "Cytotoxicity assay [5]": {"assay": "Cytotoxicity assay", "format": "cell-based, mouse", "summary_of_the_method": "as §1"}, "HUVECs [6]": {"test_system": "HUVECs", "assay": "Cytotoxicity assay", "format": "cell-based, human", "conditions": "HUVECs; 6.25–50 μg/mL; 24 h", "summary_of_the_method": "as §1"}, "Cytotoxicity assay [7]": {"assay": "Cytotoxicity assay", "format": "cell-based, human", "summary_of_the_method": "as §1"}, "rat RBCs": {"test_system": "rat RBCs", "assay": "Hemolysis assay", "format": "cell-based", "conditions": "62.5–1000 μg/mL, 37 °C, 30 min", "summary_of_the_method": "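Rat RBCs in glycine-buffered stabilizing saline were exposed to test peptide at 62.5, 125, 250, 500 or 1000 μg/mL for 30 min at 37 °C in a water bath, then centrifuged. Supernatant absorbance was read at 540 nm. RBCs in stabilizing buffer defined 0% hemolysis and 0.1% SDS (final) defined 100%.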"}, "[8]": {"molecular_target": "T1, SARS-CoV-2 main protease (M^pro) (SARS-CoV-2 (Wuhan-Hu-1 isolate), UniProt P0DTD1)", "assay": "ITC"}, "[9]": {"molecular_target": "T1, SARS-CoV-2 main protease (M^pro)", "assay": "cell-based or functional assay"}}, "note": "Like-named read-outs stand apart in the source and are kept apart here. Where no end group is shown, it is not given here."}
{"molecule": "FDKS peptide", "values": [{"measurement": "IC50 of inhibition of SARS-CoV-2 M^pro, FRET-based enzymatic assay", "setting": "[1]", "result": 63.2, "unit": "µM"}]}
{"molecule": "Ac-Tβ4_31-43: peptide metabolite of Ac-Tβ4, amino acids 31-43 (KETIEQEKQAGES; Thymosin beta-4; UniProt P62328 32-44, looked up, fragment)", "values": [{"measurement": "detected as metabolite of Ac-Tβ4: CPB", "setting": "[2]", "result": "D ^a"}]}
{"molecule": "CC[C@H](C)[C@H](NC(=O)[C@H](CCC(=O)O)NC(=O)[C@H](C)NC(=O)[C@H](CCSC)NC(=O)[C@H](CC(=O)O)NC(=O)[C@@H]1CCCN1C(=O)[C@H](CCCCN)NC(=O)[C@H](CC(=O)O)NC(=O)[C@H](CO)NC(C)=O)C(=O)N[C@@H](CCC(=O)O)C(=O)N[C@@H](CCCCN)C(=O)N[C@@H](Cc1ccccc1)C(=O)N[C@@H](CC(=O)O)C(=O)N[C@@H](CCCCN)C(=O)N[C@@H](CO)C(=O)N[C@@H](CCCCN)C(=O)N[C@@H](CC(C)C)C(=O)N[C@@H](CCCCN)C(=O)N[C@@H](CCCCN)C(=O)N[C@H](C(=O)N[C@@H](CCC(=O)O)C(=O)N[C@H](C(=O)N[C@@H](CCC(N)=O)C(=O)N[C@@H](CCC(=O)O)C(=O)N[C@@H](CCCCN)C(=O)N[C@@H](CC(N)=O)C(=O)N1CCC[C@H]1C(=O)N[C@@H](CC(C)C)C(=O)N1CCC[C@H]1C(=O)N[C@@H](CO)C(=O)N[C@@H](CCCCN)C(=O)N[C@@H](CCC(=O)O)C(=O)N[C@H](C(=O)N[C@H](C(=O)N[C@@H](CCC(=O)O)C(=O)N[C@@H](CCC(N)=O)C(=O)N[C@@H](CCC(=O)O)C(=O)N[C@@H](CCCCN)C(=O)N[C@@H](CCC(N)=O)C(=O)N[C@@H](C)C(=O)NCC(=O)N[C@@H](CCC(=O)O)C(=O)N[C@@H](CO)C(=O)O)[C@@H](C)CC)[C@@H](C)O)[C@@H](C)O)[C@@H](C)O", "note": "[Ac-Tβ4, Acetyl-thymosin β4]", "values": [{"measurement": "tube formation under H2O2 (ROS scavenging)", "setting": "HUVECs [3]", "result": "failed to mitigate ROS-induced damage"}, {"measurement": "wound closure", "setting": "HUVECs [4]", "result": "significantly enhanced wound closure"}, {"measurement": "cytotoxicity", "setting": "NIH/3T3", "result": "No cytotoxicity"}, {"measurement": "viability", "setting": "Cytotoxicity assay [5]", "result": "> 90", "unit": "%"}, {"measurement": "cytotoxicity", "setting": "HUVECs [6]", "result": "No cytotoxicity"}, {"measurement": "viability", "setting": "Cytotoxicity assay [7]", "result": "> 90", "unit": "%"}, {"measurement": "hemolytic activity, OD values compared to 0.1 % SDS", "setting": "rat RBCs", "result": "< 1.5", "unit": "%"}]}
{"molecule": "Ac-SDKPDMAEIEKFDK", "note": "[Ac-Tβ_(1-14), acetyl-thymosin β4 (amino acids 1-14)]", "values": [{"measurement": "Kd", "setting": "[8]", "result": 19.4, "unit": "µM"}, {"measurement": "dH", "setting": "[8]", "result": 40.3, "unit": "kcal/mol"}, {"measurement": "stoichiometry N", "setting": "[8]", "result": 1.05}, {"measurement": "IC50 of inhibition of SARS-CoV-2 M^pro, FRET-based enzymatic assay", "setting": "[9]", "result": 26.1, "unit": "µM"}]}
{"molecule": "Ac-SDKPDMAEIEKFDKSKL", "note": "[Ac-Tβ_(1-17), acetyl-thymosin β4 (amino acid 1-17)]", "values": [{"measurement": "Kd", "setting": "[8]", "result": 22, "unit": "µM"}, {"measurement": "dH", "setting": "[8]", "result": -11.4, "unit": "kcal/mol"}, {"measurement": "stoichiometry N", "setting": "[8]", "result": 0.87}, {"measurement": "IC50 of inhibition of SARS-CoV-2 M^pro, FRET-based enzymatic assay", "setting": "[9]", "result": 22.4, "unit": "µM"}]}
